Assay results reported in ChEMBL document CHEMBL5674874, “BRD4 facilitates DNA damage response and represses CBX5/Heterochromatin protein 1 (HP1)” (Oncotarget, 2017).
Activity calls are given as the source filed them. No cut-off for these calls is given here.

Tests used:
OVCAR-8 [1] = assay: Cytotoxicity against human OVCAR-8 cells assessed as reduction in cell viability after 3 days by XTT assay; format: functional, cell-based; conditions: OVCAR-8, 72 h
Outline: (§1)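 Ovarian cancer lines in RPMI with 10% heat-inactivated FBS were seeded at 2,000-4000 cells/well in triplicate. Drug from DMSO stock was added 24hr later, and XTT was read 3 days after drug addition. Proliferation is relative to negative control, and IC50 was calculated from the individual XTT data points.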

IGROV-1 = assay: Induction of DNA damage response in human IGROV-1 cells assessed as CHK1 Ser345 phosphorylation at 2.5 uM in presence of 2.5 nM CHK1 inhibitor LY2606368 after 24 hrs by Western blot analysis; format: functional, cell-based
Outline: (§2)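 Cells were exposed to JQ1 (2.5 μM) and/or LY2606368 (2.5 nM) for 24hr. Sub-confluent cells were lysed in 1% NP40 buffer with protease and phosphatase inhibitors, and protein was measured by BCA. Total lysates were blotted for phospho-CHK1 (Ser345) and CHK1 with GAPDH as loading control, using HRP chemiluminescence detection. Blots were repeated three times.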

SK-OV-3 [2] = assay: Cytotoxicity against human SK-OV-3 cells assessed as reduction in cell viability after 3 days by XTT assay; format: functional, cell-based; conditions: SK-OV-3, 72 h; outline: as §1
OVCAR-3 [3] = assay: Cytotoxicity against human OVCAR-3 cells assessed as reduction in cell viability after 3 days by XTT assay; format: functional, cell-based; conditions: OVCAR-3, 72 h; outline: as §1
[4] = biological target: Bromodomain-containing protein 4 (Homo sapiens) (UniProt O60885); conditions: OVCAR-8, dose 500.0 nM, time 24.0 hrs
A2780 [5] = assay: Cytotoxicity against human A2780 cells assessed as reduction in cell viability after 3 days by XTT assay; format: functional, cell-based; conditions: A2780, 72 h; outline: as §1
OVCAR-8 [6] = assay: Effect on gamma-H2AX expression in human OVCAR-8 cells at 2.5 uM for 20 hrs by immunofluorescent staining; format: functional, cell-based
Outline: (§3)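 Cells were serum-starved for 16hr, then given JQ1 2.5 μM and/or LY2606368 10 nM for 20hr. They were fixed in 4% paraformaldehyde, permeabilized with 0.25% Triton X-100, and blocked in 10% goat serum. γ-H2AX (Ser139/Tyr142) antibody at 1:200 was applied for 2hr, then an Alexa Fluor secondary for 1hr at 4°C. Signal was read by flow cytometry.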

OVCAR-8 [7] = assay: Effect on gamma-H2AX phosphorylation in nucleus of human OVCAR-8 cells at 2.5 uM for 20 hrs by immunofluorescent staining; format: functional, cell-based; outline: as §3
OVCAR-5 [8] = assay: Induction of DNA damage response in human OVCAR-5 cells assessed as CHK1 Ser345 phosphorylation at 2.5 uM in presence of 2.5 nM CHK1 inhibitor LY2606368 after 24 hrs by Western blot analysis; format: functional, cell-based; outline: as §2
OVCAR-3 [9] = assay: Induction of DNA damage response in human OVCAR-3 cells assessed as CHK1 Ser345 phosphorylation at 2.5 uM in presence of 2.5 nM CHK1 inhibitor LY2606368 after 24 hrs by Western blot analysis; format: functional, cell-based; outline: as §2
SK-OV-3 [10] = assay: Induction of DNA damage response in human SK-OV-3 cells assessed as CHK1 Ser345 phosphorylation at 2.5 uM in presence of 2.5 nM CHK1 inhibitor LY2606368 after 24 hrs by Western blot analysis; format: functional, cell-based; outline: as §2
OVCAR-5 [11] = assay: Cytotoxicity against human OVCAR-5 cells assessed as reduction in cell viability after 3 days by XTT assay; format: functional, cell-based; conditions: OVCAR-5, 72 h; outline: as §1
OVCAR-8 [12] = assay: Induction of cell cycle arrest in human OVCAR-8 cells assessed as accumulation of cells at G1 phase at 2.5 uM for 20 hrs by propidium iodide staining based flow cytometry; format: functional
OVCAR-8 [13] = assay: Induction of DNA damage response in human OVCAR-8 cells assessed as CHK1 Ser345 phosphorylation at 2.5 uM in presence of 2.5 nM CHK1 inhibitor LY2606368 after 24 hrs by Western blot analysis; format: functional, cell-based; outline: as §2
[14] = biological target: Bromodomain-containing protein 4 (Homo sapiens) (UniProt O60885); conditions: OVCAR-8, dose 500.0 nM, time 24.0 hrs; remark: listed apart in the source
A2780 [15] = assay: Induction of DNA damage response in human A2780 cells assessed as CHK1 Ser345 phosphorylation at 2.5 uM in presence of 2.5 nM CHK1 inhibitor LY2606368 after 24 hrs by Western blot analysis; format: functional, cell-based; outline: as §2
OVCAR-3 [16] = assay: Cytotoxicity against human OVCAR-3 cells assessed as reduction in cell viability at 10 nM in presence of siCBX5 after 3 days by XTT assay; format: functional, cell-based; conditions: time 3.0 day
Outline: (§4)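 Cells were transfected with siRNA (final 20nM, DharmaFECT1) and seeded in 3 replicates 24hr later. Drug was added 24hr after seeding. Viability was read by XTT and normalized to siNeg-transfected cells.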

OVCAR-8 [17] = assay: Induction of abnormal nuclear morphology in human OVCAR-8 cells assessed as loss of nuclear roundness at 10 nM in presence of siCBX5 by immunostaining; format: functional, cell-based
Outline: (§5)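 Ovcar8 cells were transfected with 20nM siRNA; for co-transfection, 10nM of each. At 24hr they were plated on coverslips, and 8hr later LY2606368 10nM was added for 24hr. Cells were fixed (4% paraformaldehyde), permeabilized (0.25% Triton X-100), blocked (10% goat serum) and stained for H3K4me3, γ-H2AX and DAPI. Sphericity is the ratio of two perpendicular nuclear diameters, over multiple fields of 10-40 cells.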

OVCAR-8 [18] = assay: Induction of abnormal nuclear morphology in human OVCAR-8 cells at 10 nM by immunostaining; format: functional, cell-based; outline: as §5
OVCAR-8 [19] = assay: Cytotoxicity against human OVCAR-8 cells assessed as reduction in cell viability at 10 nM in presence of siCBX5 after 3 days by XTT assay; format: functional, cell-based; conditions: time 3.0 day; outline: as §4
SK-OV-3 [20] = assay: Cytotoxicity against human SK-OV-3 cells assessed as reduction in cell viability at 10 nM in presence of siCBX5 after 3 days by XTT assay; format: functional, cell-based; conditions: time 3.0 day; outline: as §4
OVCAR-5 [21] = assay: Cytotoxicity against human OVCAR-5 cells assessed as reduction in cell viability at 10 nM in presence of siCBX5 after 3 days by XTT assay; format: functional, cell-based; conditions: time 3.0 day; outline: as §4

## Cc1sc2c(c1C)C(c1ccc(Cl)cc1)=N[C@@H](CC(=O)OC(C)(C)C)c1nnc(C)n1-2
OVCAR-8 [1]
  IC50: 100 nM
IGROV-1
  Activity: inactive
SK-OV-3 [2]
  IC50: 100 nM
OVCAR-3 [3]
  IC50: 100 nM
[4]
  inhibition: Active
A2780 [5]
  IC50: 100 nM
OVCAR-8 [6]
  Activity: inactive
OVCAR-8 [7]
  Activity: inactive
OVCAR-5 [8]
  Activity: inactive
OVCAR-3 [9]
  Activity: inactive
SK-OV-3 [10]
  Activity: inactive
OVCAR-5 [11]
  IC50: 100 nM
OVCAR-8 [12]
  Activity: Active
OVCAR-8 [13]
  Activity: inactive
[14]
  inhibition: Active
A2780 [15]
  Activity: inactive

## COc1cccc(OCCCN)c1-c1cc(Nc2cnc(C#N)cn2)n[nH]1 [PREXASERTIB]
OVCAR-8 [1]
  IC50: 10 nM
OVCAR-8 [1]; time 3 day
  IC25: 5 nM
SK-OV-3 [2]
  IC50: 10 nM
SK-OV-3 [2]; time 3 day
  IC25: 4 nM
OVCAR-3 [16]
  Activity: inactive
OVCAR-3 [3]
  IC50: 12 nM
OVCAR-3 [3]; time 3 day
  IC25: 6 nM
A2780 [5]
  IC50: 40 nM
A2780 [5]; time 3 day
  IC25: 10 nM
OVCAR-8 [17]
  Activity: inactive
OVCAR-5 [11]
  IC50: 3 nM
OVCAR-5 [11]; time 3 day
  IC25: 1.5 nM
OVCAR-8 [18]
  Activity: Active
OVCAR-8 [19]
  Activity: inactive
SK-OV-3 [20]
  Activity: inactive
OVCAR-5 [21]
  Activity: inactive
